This note sets out measurements from ChEMBL document CHEMBL2331235, “Solphenazines A-F, glycosylated phenazines from Streptomyces sp. strain DL-93” (J Nat Prod, 2013).

Assay [1] relates to Escherichia coli. Kind of assay: Inhibition of Escherichia coli topoisomerase-2-mediated DNA cleavage after 15 mins by agarose gel electrophoresis.
For assay [2], the target named is DNA topoisomerase 2-alpha (Homo sapiens) (UniProt P11388). Kind of assay: Inhibition of topoisomerase-2 (unknown origin)-mediated DNA cleavage […] by agarose gel electrophoresis. Put shortly:
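Human Topo II cleavage assay: 5 units enzyme with 0.3 μg kDNA in the decatenation buffer without potassium glutamate, with etoposide as control. Reactions ran 10 min at 37 °C, then SDS to 1% for 10 min, then 40 mM EDTA and 100 μg/mL proteinase K for 1 h at 50 °C. Products were run on ethidium-containing 1.2% agarose. Linear DNA was compared with and without compound, at least in duplicate.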

Assay [3] concerns the target T1, DNA topoisomerase 1 (Homo sapiens) (UniProt P11387).
T1 sequence (whole entry): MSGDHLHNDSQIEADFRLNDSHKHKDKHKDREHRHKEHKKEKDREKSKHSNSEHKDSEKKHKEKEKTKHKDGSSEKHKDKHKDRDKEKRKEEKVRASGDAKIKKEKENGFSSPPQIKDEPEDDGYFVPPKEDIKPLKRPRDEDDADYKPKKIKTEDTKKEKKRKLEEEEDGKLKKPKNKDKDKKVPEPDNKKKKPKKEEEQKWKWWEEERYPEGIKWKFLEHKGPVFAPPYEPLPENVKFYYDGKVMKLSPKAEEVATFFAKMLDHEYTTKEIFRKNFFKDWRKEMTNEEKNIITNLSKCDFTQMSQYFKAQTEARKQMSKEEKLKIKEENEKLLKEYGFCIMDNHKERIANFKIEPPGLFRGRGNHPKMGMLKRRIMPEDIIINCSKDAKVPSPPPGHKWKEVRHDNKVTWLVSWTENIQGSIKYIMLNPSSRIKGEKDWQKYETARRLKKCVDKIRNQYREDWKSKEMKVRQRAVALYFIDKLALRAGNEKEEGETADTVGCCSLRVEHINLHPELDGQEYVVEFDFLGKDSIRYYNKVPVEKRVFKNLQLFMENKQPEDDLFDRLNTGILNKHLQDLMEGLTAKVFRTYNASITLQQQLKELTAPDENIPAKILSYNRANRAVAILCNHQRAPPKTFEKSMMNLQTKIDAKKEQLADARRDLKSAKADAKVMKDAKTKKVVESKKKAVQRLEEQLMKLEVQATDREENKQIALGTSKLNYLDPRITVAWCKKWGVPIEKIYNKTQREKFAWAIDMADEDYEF
Kind of assay: Inhibition of topoisomerase-1 (unknown origin)-mediated DNA cleavage after 15 mins by agarose gel electrophoresis. Put shortly: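 Topo I cleavage assay: 2 units Topo I with 0.3 μg pBR322 in the unwinding buffer, with camptothecin as control. Reactions ran 10 min at 37 °C, then SDS to 1% for 10 min, then 40 mM EDTA and 100 μg/mL proteinase K for 15 min at 37 °C. DNA was phenol-extracted and run on 1.2% agarose containing 0.5 μg/mL ethidium bromide. Nicked DNA was compared with and without compound, at least in duplicate.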

The target in assay [4] is T2, Topoisomerase I (Bos taurus) (UniProt Q2HPH0).
T2 sequence (whole entry): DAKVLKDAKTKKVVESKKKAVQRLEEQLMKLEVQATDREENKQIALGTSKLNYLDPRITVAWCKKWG
Kind of assay: Inhibition of calf thymus topoisomerase-1-mediated supercoiled plasmid DNA relaxation after 15 mins by agarose gel electrophoresis. Summed up:
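Calf thymus Topo I (0.5 unit) with negatively supercoiled pBR322 (0.3 μg) in 50 mM Tris-HCl pH 7.5, 1 mM MgCl2, 0.5 mM DTT and 50 μg/mL BSA. Camptothecin was the control. Reactions ran 15 min at 37 °C and were stopped on ice with an EDTA/sarkosyl loading dye. Relaxed versus supercoiled DNA was resolved by agarose gel, in duplicate.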

Assay [5] concerns the target T2, Topoisomerase I (Bos taurus). Kind of assay: Inhibition of calf thymus topoisomerase-1-mediated DNA intercalation using relaxed pBR322 after 15 mins. Summed up: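 Unwinding (intercalation) assay: relaxed pBR322 (0.3 μg) with 1 unit calf thymus Topo I in 50 mM Tris-HCl pH 7.5, 1 mM MgCl2, 0.5 mM DTT and 50 μg/mL BSA. Compound was added in DMSO, with ethidium bromide as control. After 15 min at 37 °C, reactions were treated with SDS and proteinase K and phenol-extracted. DNA was run on 1.2% agarose in TAE, and supercoiled DNA was quantified after staining.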

Another assay concerns Vero. Nature of the assay: Cytotoxicity against African green monkey Vero cells after 72 hrs by MTT assay. Type of assay: cell-based. The conditions noted are these: Chlorocebus sabaeus. Summed up: (§1)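 Vero cells in MEM and HCT-116 cells in RPMI, each with 10% FBS, 1% penicillin–streptomycin and 1% Glutamax. Cells were seeded at 3.0 × 10^4 per well and left to adhere overnight. Medium was replaced, and compounds in DMSO were added to a final 150–0.1 μM. Cells were incubated 72 h at 37 °C in 4.5% CO2 (humidified), then viability was read by MTT.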
(Formazan colour is commonly taken as a measure of viable cells.)

Assay [6] in a line: Cytotoxicity against human […] cells after 72 hrs by MTT assay. Type of assay: functional, cell-based. Put shortly: as §1
Another assay has as its system Candida albicans. Nature of the assay: Antimicrobial activity against Candida albicans ATCC 10231 by microbroth dilution assay. Type of assay: functional. In general terms: Broth dilution looks for growth in wells or tubes with falling amounts of substance.
In a further assay the test system is Cryptococcus neoformans. Nature of the assay: Antimicrobial activity against Cryptococcus neoformans ATCC 66031 by microbroth dilution assay. Type of assay: functional.
A further assay deals with Klebsiella pneumoniae. Kind of assay: Antimicrobial activity against Klebsiella pneumoniae ATCC 13883 by microbroth dilution assay. Type of assay: functional.
In a further assay the test system is Pseudomonas aeruginosa. Kind of assay: Antimicrobial activity against Pseudomonas aeruginosa ATCC 27853 by microbroth dilution assay. Type of assay: functional.
The test system of the next assay is Acinetobacter baumannii. Kind of assay: Antimicrobial activity against Acinetobacter baumannii ATCC 19606 by microbroth dilution assay. Type of assay: functional. To be noted: ATCC 19606 = CIP 70.34 = JCM 6841.
Assay [7] relates to Escherichia coli. Kind of assay: Antimicrobial activity against Escherichia coli ATCC 25922 by microbroth dilution assay. Type of assay: functional.
The subject of another assay is Bacillus spizizenii. Nature of the assay: Antimicrobial activity against Bacillus subtilis ATCC 6633 by microbroth dilution assay. Type of assay: functional.
The test system of the next assay is Enterococcus faecalis. Nature of the assay: Antimicrobial activity against vancomycin-resistant Enterococcus faecalis ATCC 51299 by microbroth dilution assay. Type of assay: functional.
Another assay concerns Staphylococcus aureus. Kind of assay: Antimicrobial activity against methicillin-resistant Staphylococcus aureus ATCC 43300 by microbroth dilution assay. Type of assay: functional.
In assay [8] the test system is Streptomyces scabiei. Nature of the assay: Antimicrobial activity against Streptomyces scabies LK 82 at 25 ug/disk after 2 days by disk diffusion assay. Type of assay: functional. Put shortly: (§2)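 S. scabies grown 5 days in liquid ISP2, diluted 1:10 in molten ISP2 agar. Paper discs carrying 25 μg compound (applied in 20 μL methanol) were set on a thin agar layer and overlaid with 10 mL of the seeded agar (double-layer method). Plates were incubated 2 days at 30 °C, and inhibition zone diameters were measured.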
In general terms: In agar diffusion tests the substance spreads into inoculated agar from a disc or well.

Assay [9] has as its system Streptomyces scabiei. Nature of the assay: Antimicrobial activity against Streptomyces scabies NRRL B 2795 at 25 ug/disk after 2 days by disk diffusion assay. Type of assay: functional. Summed up:
as §2

The source made the active and inactive calls. The rule behind the calls is not given here.

Sequence of DNA topoisomerase 2-alpha (Homo sapiens) (P11388 whole entry): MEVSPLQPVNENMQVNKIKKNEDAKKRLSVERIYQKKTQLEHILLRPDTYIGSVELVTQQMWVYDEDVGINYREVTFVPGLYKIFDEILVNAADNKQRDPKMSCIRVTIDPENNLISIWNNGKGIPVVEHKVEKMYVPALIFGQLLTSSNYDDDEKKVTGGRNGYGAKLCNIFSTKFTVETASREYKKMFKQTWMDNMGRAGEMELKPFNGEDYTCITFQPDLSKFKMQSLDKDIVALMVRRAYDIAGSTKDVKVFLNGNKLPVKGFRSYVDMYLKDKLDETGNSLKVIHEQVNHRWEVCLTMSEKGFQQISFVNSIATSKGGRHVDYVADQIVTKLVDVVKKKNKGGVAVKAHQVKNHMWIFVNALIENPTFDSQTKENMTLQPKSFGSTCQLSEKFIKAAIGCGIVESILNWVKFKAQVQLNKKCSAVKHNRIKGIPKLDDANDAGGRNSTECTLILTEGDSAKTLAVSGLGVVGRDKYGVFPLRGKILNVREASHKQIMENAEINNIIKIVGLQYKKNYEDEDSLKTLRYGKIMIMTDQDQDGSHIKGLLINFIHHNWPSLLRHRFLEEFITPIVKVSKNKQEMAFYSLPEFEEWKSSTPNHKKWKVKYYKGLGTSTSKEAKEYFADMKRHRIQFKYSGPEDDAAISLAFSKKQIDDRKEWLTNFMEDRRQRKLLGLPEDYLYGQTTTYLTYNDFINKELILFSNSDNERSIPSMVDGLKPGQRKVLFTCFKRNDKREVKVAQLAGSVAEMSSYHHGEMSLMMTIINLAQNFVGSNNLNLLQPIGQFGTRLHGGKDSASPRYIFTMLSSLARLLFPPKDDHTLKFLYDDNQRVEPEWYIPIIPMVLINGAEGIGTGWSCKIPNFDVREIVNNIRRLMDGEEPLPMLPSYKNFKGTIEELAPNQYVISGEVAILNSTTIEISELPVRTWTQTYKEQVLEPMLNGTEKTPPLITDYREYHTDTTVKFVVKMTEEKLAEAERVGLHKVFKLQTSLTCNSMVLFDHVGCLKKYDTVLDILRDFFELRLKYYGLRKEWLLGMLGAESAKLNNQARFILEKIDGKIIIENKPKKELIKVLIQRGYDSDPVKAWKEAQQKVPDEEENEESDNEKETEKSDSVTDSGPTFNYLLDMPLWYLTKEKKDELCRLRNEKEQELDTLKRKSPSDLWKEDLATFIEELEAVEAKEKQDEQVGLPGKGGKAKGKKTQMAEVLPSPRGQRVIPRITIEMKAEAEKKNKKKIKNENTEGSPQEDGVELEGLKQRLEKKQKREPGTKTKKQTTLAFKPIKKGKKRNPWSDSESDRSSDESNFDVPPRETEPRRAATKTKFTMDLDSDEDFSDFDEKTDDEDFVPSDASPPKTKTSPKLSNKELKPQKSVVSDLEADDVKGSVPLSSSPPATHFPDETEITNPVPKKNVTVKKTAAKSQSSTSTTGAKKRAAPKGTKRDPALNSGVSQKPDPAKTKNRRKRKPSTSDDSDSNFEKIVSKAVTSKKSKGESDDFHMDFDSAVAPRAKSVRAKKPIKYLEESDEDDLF

In the case of `C[C@@H]1O[C@@H](OC(=O)c2cccc3nc4c(C(=O)O[C@@H]5O[C@@H](C)[C@H](O)[C@@H](O)[C@H]5O)cccc4nc23)[C@H](O)[C@H](O)[C@H]1O` [SOPHENAZINE A], the inhibition entry (in the assay on Escherichia coli [1]; in assay [2]; in assay [3]; in assay [4]; in [5]) was “inactive” each time. For the same compound, the EC50 (in general, the concentration giving half of the maximal effect) in the assay on Vero was found to be 84 µM; in assay [6], 18 µM. Further, the MIC in the assay on Candida albicans, against Cryptococcus neoformans, against Klebsiella pneumoniae, with Pseudomonas aeruginosa, with Acinetobacter baumannii and in the assay with Escherichia coli [7] was over 25 mg/L each time. The minimal inhibitory concentration (MIC) with Bacillus spizizenii, with Enterococcus faecalis and against Staphylococcus aureus was over 25 mg/L in each case. Moreover, the result in the assay on Streptomyces scabiei [8] and in the assay with Streptomyces scabiei [9] was inactive.
